Legend:
[1] = test system: human breast cancer cell line MCF7; settings: read-out: IC50 MCF7; cisplatin dissolved in H2O; ref [18]; cited from earlier work
[2] = test system: human ovarian cancer A2780 cell line; settings: read-out: IC50 A2780; cisplatin dissolved in H2O; ref [18]; cited from earlier work
[3] = test system: non-tumorigenic human embryonic kidney cells HEK293T; settings: read-out: IC50 HEK-293T; cisplatin dissolved in H2O; ref [18]; cited from earlier work
[4] = test system: A2780cisR (cisplatin resistant variant of A2780); settings: read-out: IC50 A2780cisR; cisplatin dissolved in H2O; ref [18]; cited from earlier work
plasmid (pBR322) DNA = assay: Electrophoresis mobility shift assay with plasmid DNA; assay type: binding; settings: metal/DNAbp ratios 0.25-2.0; 37 °C, 20 h
How it was run: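 Supercoiled pBR322 (20 μg/mL) in 5 mM Tris/HCl, 50 mM NaClO4, pH 7.39, incubated with test compound at […] metal complex:DNAbp ratios for 20 h at 37 °C in the dark. Untreated DNA and cisplatin-DNA were the controls. Samples were run on 1% agarose in TAE for 1.5 h at 80 V and stained with GelRed for 30 min. Read-out: ratio at which the two plasmid forms coalesce.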

[5] = Stability in solution by 31P{1H} NMR in deuterated solvents; assay type: physicochemical

In the case of `N.N.[Cl][Pt][Cl]` [cisplatin], the IC50 [1] is given as 20 ± 3 µM, the IC50 [2] is given as 1900 ± 600 nM and the IC50 [3] is given as 11 ± 2.9 µM. The IC50 [4] was 35 ± 7 µM and the “effect on electrophoretic mobility of pBR322 plasmid forms” value (plasmid (pBR322) DNA) was “decrease in mobility of the CCC form and an increase in mobility of the OC form”.

In the case of “[{Cp-P(Ph2)=NH-Ph}2Fe](AuCl4)2 [compound 4]”, the “half-life in d6-DMSO solution” value [5] is reported as “weeks”.
